According to ChEMBL document CHEMBL1154721, “Synthesis, antitumor activity and molecular docking study of novel sulfonamide-Schiff's bases, thiazolidinones, benzothiazinones and their C-nucleoside derivatives” (Eur J Med Chem, 2010):
Values after ≈ are worked out from the molar mass of the structure shown.

Tested on: HeLa
Assay: Cytotoxicity against human HeLa cells after 48 hrs by SRB assay
Type: functional, cell-based
Procedure, shortened: (§1)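 Cells were seeded and left 24 h to attach before dosing, then exposed to test compound at […], in triplicate wells per dose. Incubation was 48 h at 37 °C under 5% CO2. Cells were then fixed, washed and stained with sulforhodamine B, excess dye was removed with acetic acid, bound dye was recovered in Tris-EDTA buffer, and colour intensity was read on an ELISA reader.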

Row | Compound | IC50 [µg/mL]
1 | O=c1[nH]cc(F)c(=O)[nH]1 [FLUOROURACIL] | 1.01 (≈ 7.76 µM)

Tested on: MCF7
Assay: Cytotoxicity against human MCF7 cells after 48 hrs by SRB assay
Type: functional, cell-based
Procedure, shortened: as §1

Row | Compound | IC50 [µg/mL]
2 | O=c1[nH]cc(F)c(=O)[nH]1 [FLUOROURACIL] | 0.67 (≈ 5.15 µM)

Molecular target: not listed separately
Assay: Inhibition of PTK

Row | Compound | Ki [µM]
3 | COc1ccc(C2SCC(=O)N2c2ccc(S(=O)(=O)Nc3ccccn3)cc2)cc1OC (stereo unspecified) | 1.05
4 | COc1ccc(C2SCC(=O)N2c2ccc(S(=O)(=O)Nc3ccccn3)cc2)c(O)c1 (stereo unspecified) | 15.4
5 | COc1ccc(/C=N/c2ccc(S(=O)(=O)Nc3ccccn3)cc2)c(O)c1 | 0.258
6 | COc1ccc(C2Sc3ccccc3C(=O)N2c2ccc(S(=O)(=O)Nc3ccccn3)cc2)c(O)c1 (stereo unspecified) | 4.72
7 | COc1cc(C2Sc3ccccc3C(=O)N2c2ccc(S(=O)(=O)Nc3ccccn3)cc2)cc(OC)c1OC (stereo unspecified) | 48.7
8 | COc1cc(/C=N/c2ccc(S(=O)(=O)Nc3ccccn3)cc2)cc(OC)c1OC | 0.526
9 | O=C1CSC([C@H](O)[C@H](O)[C@@H](O)[C@@H](O)CO)N1c1ccc(S(=O)(=O)Nc2ccccn2)cc1 (stereo partly specified) | 2.35
10 | COc1ccc(C2Sc3ccccc3C(=O)N2c2ccc(S(=O)(=O)Nc3ccccn3)cc2)cc1OC (stereo unspecified) | 2.51
11 | COc1ccc(/C=N/c2ccc(S(=O)(=O)Nc3ccccn3)cc2)cc1OC | 0.258
12 | O=S(=O)(Nc1ccccn1)c1ccc(/N=C/[C@H](O)[C@H](O)[C@@H](O)[C@@H](O)CO)cc1 | 0.331
13 | O=C1c2ccccc2SC(c2c[nH]c3ccccc23)N1c1ccc(S(=O)(=O)Nc2ccccn2)cc1 (stereo unspecified) | 0.553
14 | COc1cc(C2SCC(=O)N2c2ccc(S(=O)(=O)Nc3ccccn3)cc2)cc(OC)c1OC (stereo unspecified) | 5.32
15 | COc1ccc(C2SCC(=O)N2c2ccc(S(=O)(=O)Nc3ccccn3)cc2)cc1 (stereo unspecified) | 0.705
16 | Nc1ccc(S(=O)(=O)Nc2ccccn2)cc1 [SULFAPYRIDINE] | 3.59
